In ChEMBL document CHEMBL3580580, “Nodulisporiviridins A-H, Bioactive Viridins from Nodulisporium sp” (J Nat Prod, 2015):
The source made the active and inactive calls. The calls are words filed in the database; no cut-off is given here.

How the values were obtained:
Drosophila = test: Enhancement of short-term memory in Drosophila w1118 (isoCJ1) P35*H29.3 model of human Abeta42 transgenic Alzheimer's disease model assessed as increase in performance index at 100 uM fed to flies for 7 days by Pavlovian olfactory learning method; format: functional, organism-based
How it was run: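 Male flies: elav-GAL4c155 (P35) × UAS-Aβ42 (H29.3) F1, with 2U*H29.3 as normal controls. Newly hatched flies kept about 120 per vial and reared at 28 °C, 42% RH. Fed 100 μM (from 10 mM stock) in 50 μL daily for 4 h, days 2–8. Controls got matching DMSO. Pavlovian olfactory learning done in the dark at 24 °C, 70% RH. Read-out is performance index; two vials per PI.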

[1] = target: T1, Amyloid-beta precursor protein (Homo sapiens, UniProt P05067); test: Inhibition of amyloid beta (1 to 42) (unknown origin) aggregation at 100 uM incubated at 37 degC for 16 hrs by thioflavin T fluorescence assay
T1 sequence (P05067 whole entry): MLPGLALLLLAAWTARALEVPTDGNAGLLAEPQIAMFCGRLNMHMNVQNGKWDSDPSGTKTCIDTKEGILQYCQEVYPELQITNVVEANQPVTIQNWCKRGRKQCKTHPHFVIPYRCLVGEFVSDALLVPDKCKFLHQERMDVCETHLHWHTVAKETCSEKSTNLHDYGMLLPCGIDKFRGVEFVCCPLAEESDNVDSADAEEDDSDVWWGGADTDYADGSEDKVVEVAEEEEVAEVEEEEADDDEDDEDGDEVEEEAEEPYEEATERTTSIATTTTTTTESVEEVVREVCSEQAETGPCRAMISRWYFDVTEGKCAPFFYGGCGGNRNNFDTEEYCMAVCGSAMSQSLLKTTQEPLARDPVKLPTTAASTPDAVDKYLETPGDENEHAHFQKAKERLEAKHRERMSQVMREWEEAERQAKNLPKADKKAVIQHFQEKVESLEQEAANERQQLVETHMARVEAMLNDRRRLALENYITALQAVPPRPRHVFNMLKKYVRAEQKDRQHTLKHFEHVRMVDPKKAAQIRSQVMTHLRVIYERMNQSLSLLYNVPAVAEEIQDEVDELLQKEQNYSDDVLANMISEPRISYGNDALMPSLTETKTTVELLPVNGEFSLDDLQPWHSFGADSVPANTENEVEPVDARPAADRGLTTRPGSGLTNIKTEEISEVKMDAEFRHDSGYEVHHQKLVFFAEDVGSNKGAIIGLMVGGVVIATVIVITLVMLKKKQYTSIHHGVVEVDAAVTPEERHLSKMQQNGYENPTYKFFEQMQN
How it was run: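 Aβ42 prepared at 40 μM in DMSO plus PBS (0.01 M, pH 6.6), mixed 2:1:1 with sample and 80 μM ThT stock. Shaken 15 min, incubated at 37 °C for 16 h, then ThT fluorescence read. Inhibition = (F0−Fi)/F0×100 against no-sample wells. Three independent experiments.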

[2] = target: T1, Amyloid-beta precursor protein; test: Inhibition of amyloid beta (1 to 42) (unknown origin) aggregation incubated at 37 degC for 16 hrs by thioflavin T fluorescence assay
How it was run: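 Aβ42 at 40 μM (in DMSO/PBS pH 6.6), mixed 2:1:1 with sample and 80 μM ThT stock, shaken 15 min, then held at 37 °C for 16 h. Read by ThT fluorescence. IC50 measured only for samples with ≥60% inhibition: six concentrations, three independent experiments, mean % inhibition fitted to a four-parameter variable-slope log(inhibitor)–response curve.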

Which results are given for `C[C@]12CC[C@H](O)c3coc(c31)C(=O)C1=C2[C@@H](O)C[C@]2(C)C(=O)CC[C@@H]12`?
Activity (Drosophila): Active; inhibition [1]: 54.6%

`C[C@]12CCC(=O)c3coc(c31)C(=O)C1=C2[C@@H](O)C[C@]2(C)C(=O)CC[C@@H]12` was tested. Which Activity (Drosophila) did it give?
The Activity was “Active”.

What about the IC50 [2] of the same molecule?
Its IC50 is 1.2 µM.

What about the inhibition [1] of the same molecule?
Its inhibition is 98.8%.

For `C[C@@]12C(=O)CC[C@H]1C1=C(C[C@H]2O)[C@@]2(C)CC[C@H](O)c3coc(c32)C1=O`, which Activity (Drosophila) is on record?
The Activity was “Active”.

And the IC50 [2]?
The IC50 was 43.5 µM.

What about the inhibition [1] of the same molecule?
The inhibition was 70.4%.

For `C[C@]1(O)c2ccc3c(c2C(=O)c2occ(CCCO)c21)CCC3=O`, which Activity (Drosophila) is on record?
The Activity was “Active”.

What about the IC50 [2] of the same molecule?
The IC50 was 28 µM.

What about the inhibition [1] of the same molecule?
The inhibition was 89.5%.

Which results are given for `O=C(O[C@@H]1Cc2c(O)cc(O)cc2O[C@@H]1c1cc(O)c(O)c(O)c1)c1cc(O)c(O)c(O)c1` [EPIGALOCATECHIN GALLATE]?
IC50 [2]: 0.5 µM; inhibition [1]: 95.1%

For `C[C@@]12c3ccc4c(c3C(=O)c3occ(c31)[C@@H](O)C[C@@H]2O)CCC4=O`, which Activity (Drosophila) is on record?
The Activity was “Active”.

And the IC50 [2]?
Its IC50 is 10.1 µM.

And the inhibition [1]?
Its inhibition is 99%.

What does the source list for `C[C@]1(O)c2ccc3c(c2C(=O)c2occ([C@@H](O)CCO)c21)CCC3=O`?
Activity (Drosophila): Active; IC50 [2]: 95.9 µM; inhibition [1]: 63.5%

How did the IC50 [2] turn out when `C[C@@]12c3ccc4c(c3C(=O)c3occ(c31)C(=O)C[C@H]2O)CCC4=O` [DEMETHOXYVIRIDIN] was run?
Its IC50 is 13.4 µM.

For `C[C@@]1(O)c2ccc3c(c2C(=O)c2occ([C@@H](O)CCO)c21)CCC3=O`, which Activity (Drosophila) is on record?
The Activity was “Active”.

What about the IC50 [2] of the same molecule?
Its IC50 is 71.9 µM.

What about the inhibition [1] of the same molecule?
Its inhibition is 80.5%.

What does the source list for `C[C@]1(O)c2ccc3c(c2C(=O)c2occ(CCO)c21)CCC3=O`?
Activity (Drosophila): Active; IC50 [2]: 34.3 µM; inhibition [1]: 62.8%
